# Bioassay records deposited in PubChem by several laboratories.
# PostGolgi yeast = growth inhibition of a yeast mutant, post-Golgi transport screen; post-Golgi transport phenotypic cell assay; inhibition, % at 10 µM; hit rate 0.9% among 98,000; AID 739;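 also: yeast cells grown in 1536-well plates; yeast grown about 18 h at 30C before absorbance read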
# PostGolgi ctrl = growth of the yeast control strain, post-Golgi counter-screen; efflux-deficient yeast background strain, growth absorbance A615, 16 h; hit rate 5% among 98,000; inhibition, % at 10 µM
# tolC growth inh = growth inhibitors of E. coli BW25113 tolC mutant; hit rate 2.2% among 65,000; growth inhibition, % at 10 µM (by protocol); OD615; AID 573;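 active = growth inhibition at or above a cutoff equal to the mean over every tested compound plus 3 SD, cut at about 60% in these data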;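 also: growth measured after 20 h incubation at 37 °C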
#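 Test system – E. coli BW25113 ΔtolC::kan, tolC deletion mutant strain · Detection – OD at 615 nm · Buffer or medium – LB with kanamycin 50 µg/mL · Times – 20 h compound exposure of bacteria at 37 °C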
# EphB4 antag = blocks human EphB4 binding to ephrin-B2. EphB4 LBD / TNYL-RAW-Alexa532 peptide, fluorescence polarization. inhibition, % at 7 µM. hit rate 0.15% among 97,000;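 active = inhibition above the screen-wide mean inhibition plus 3 SD, cut at about 15% in these data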;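 also: 0% = DMSO wells and 100% = excess unlabeled TNYL-RAW peptide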
# Ecoli WT expand = blocks growth of wild type E. coli BW25113; hit rate 0.15% among 98,000; AID 710; OD600 absorbance; growth inhibition, % at 100 µM;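 active = growth inhibition above about 50% at one test dose, limit read from the data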;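 also: growth measured after 20 h incubation at 37 °C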
# * = called active by the depositor; . = no result given. Only some compounds are listed: those with a hit (about 6% of all), similar ones and a draw of the others. Rule as the data show it, unless noted: active = inhibition above about 30%; inactive = the rest.
SMILES,PostGolgi yeast,PostGolgi ctrl,tolC growth inh,EphB4 antag,Ecoli WT expand
O=C(Oc1cccc(Br)c1)c1cccnc1,12,34*,0,-4,18
Cc1cc(C)n(C(C[N+](=O)[O-])c2ccc(Cl)cc2)n1 (centres undefined),-2,4,.,3,100*
COc1ccc(S(=O)(=O)Cc2ccc(C(=O)N3CCN(c4ccccc4)CC3)o2)cc1,2,2,20,.,-3
CCOC(=O)c1ccc(N=c2sc(C(=O)OC)cc(=O)n2Cc2ccco2)cc1,1,57*,13,.,-26
CN1C(=O)C(=C2CCCCCC2)SC1=S,-3,7,22,1,0
CCOc1ccccc1NC(=O)C1CCCCN1S(=O)(=O)c1ccc(F)cc1 (centres undefined),-6,26,.,-5,-4
O=C(c1cc2sccc2n1Cc1ccccc1)N1CCN(c2nc3ccccc3s2)CC1,9,41*,.,-4,-19
CCN(CC)CC(O)COCCC12CC3CC(CC(C3)C1)C2 (centres undefined),-6,4,.,-2,0
CCCc1[nH]nc2c1C(c1cc(OC)cc(OC)c1)C(C#N)=C(N)O2 (centres undefined),10,-4,-5,1,1
CCc1cccc(OCC(=O)Nc2ccc(S(=O)(=O)Nc3onc(C)c3C)cc2)c1,3,12,15,3,12
O=C(Nc1nc(-c2cccs2)cs1)c1cccc(S(=O)(=O)N2CCCCCC2)c1,-5,8,44,3,-16
c1ccc(-c2nc(CSc3n[nH]c(-c4cccs4)n3)cs2)cc1,-1,34*,.,4,-6
O=C1C2C3C=CC(C3)C2C(=O)N1/N=C/c1cn(Cc2ccccc2)c2ccccc12 (centres undefined),5,32*,.,1,-6
Clc1ccccc1OCc1nc(-c2ccccn2)no1,13,14,4,3,13
Oc1ccc2c(c1)oc1cc(O)ccc12,1,1,100*,9,35
CC1(C)C(C#N)=C(N)OC2=C1C(=O)CCC2,-3,1,-4,0,4
O=C(NCc1ccc(F)cc1)c1ccc(CS(=O)(=O)Cc2ccc(F)cc2)o1,-5,-4,3,-6,1
CCOc1ccc2sc(NS(=O)(=O)c3ccc(OC)c(OC)c3)nc2c1,-4,4,-2,8,-8
CCCn1c(=O)n(C)c(=O)c2c3oc(=O)c(NC(=O)c4ccc(F)cc4)cc3[nH]c21,.,.,-21,.,.
O=C1CC(c2ccc(Cl)c(Cl)c2)CC(O)=C1C=NCCN1CCNCC1 (centres undefined),14,37*,7,1,-1
COc1ccc(S(=O)(=O)N2CCCC(C(=O)O)C2)cc1 (centres undefined),-7,7,-9,3,-6
Cc1cccc(N2C(=O)CC(Sc3nc(C)c4c(n3)CCCC4)C2=O)c1 (centres undefined),3,28,4,5,3
CCC(C)(C)n1nnnc1C(c1cc2cc3c(cc2[nH]c1=O)OCO3)N1CCN(C)CC1 (centres undefined),30*,0,-17,-4,4
CCC1CCc2c(c3ccccc3[nH]c2=O)O1 (centres undefined),-13,30*,.,-1,-1
COc1ccc(OC)c(S(=O)(=O)N2CCC(C(=O)Nc3cccc(C(F)(F)F)c3)CC2)c1,1,4,16,8,-8
SMILES,PostGolgi yeast,PostGolgi ctrl,tolC growth inh,EphB4 antag,Ecoli WT expand
O=C(NCCCN1CCCC1=O)c1cccs1,2,9,-13,.,2
Cc1cccc(N2CCN(C(=O)CCCOc3ccccc3)CC2)c1C,16,33*,32,7,0
C=CCCC(=O)Nc1nc(C)c(-c2csc(Nc3cc(OC)ccc3OC)n2)s1,3,33*,.,-1,-13
CCOC(=O)c1cn(CC)c2cc(N3CCCCC3)c(F)cc2c1=O,.,.,100*,-5,.
O=C(NCc1ccncc1)c1nnc(Cc2c(F)cccc2Cl)o1,3,31*,0,0,0
CC(C)=CC(=O)OCC(=O)Nc1ccc(F)cc1Cl,12,33*,-7,4,1
Cc1[nH]n(-c2ccccc2)c(=S)c1C=Nc1cccc([N+](=O)[O-])c1,2,7,.,4,17
O=C(c1ccc(C#Cc2ccccc2)o1)N1CCN(c2ccccn2)CC1,-1,42*,47,3,-4
COC(=O)c1ccc(C2c3c(n[nH]c3C)C(=O)N2c2ccc(C)cc2)cc1 (centres undefined),6,26,75*,1,4
Cc1ccc2c(c1)c1ncnc(N3CCOCC3)c1n2C,20,36*,12,-2,-2
COc1cc2[nH]c(=S)n(CCCN3CCOCC3)c(=O)c2cc1OC,38*,-9,-21,1,6
COc1ccc(C2=Nn3c(nnc3-c3ccco3)SC2)cc1,21,45*,.,-3,-8
O=C(NC1CCCC1)c1ccc(CS(=O)(=O)c2ccc(Br)cc2)o1,-2,18,2,-9,0
Cc1cc(OCC(F)(F)C(F)(F)C(F)(F)C(F)(F)C(F)(F)C(F)F)nc(N)n1,37*,3,.,3,9
CCOC(=O)C1CCCN(CC(=O)Nc2c(C(=O)OC)[nH]c3ccc(Cl)cc23)C1 (centres undefined),-10,39*,13,-2,10
COc1ccc2cc(CN(CC3CCCO3)S(=O)(=O)c3ccccc3Cl)c(=O)[nH]c2c1 (centres undefined),1,14,.,-2,2
COc1cccc(NC(=O)CCNC(=O)Cn2ccc3ccccc3c2=O)c1,-7,0,.,2,-3
Cc1ccc(Cl)cc1N1CCN(C(=O)COc2ccc(S(=O)(=O)NC(C)C)cc2)CC1,-12,2,63*,1,-14
Cc1cc(C(F)F)n2nc(C(=O)Nc3sc4c(c3C#N)CCC(C)C4)nc2n1 (centres undefined),30*,33*,.,6,-10
CSCC[C@H](NC(=O)CCNC(C)=O)c1nc2ccccc2[nH]1,18,0,.,-4,6
CCOC(=O)c1ccccc1NC(=O)c1c(F)c(F)c(F)c(F)c1F,7,-2,65*,1,-4
CC1CC(=O)C2=C(C1)Nc1ncnn1C2c1ccccc1 (centres undefined),1,48*,-22,-4,-3
COCCn1c(SCC(=O)N2CCCC2)nnc1C(C)C,2,9,-19,-11,3
COc1cc(-c2nc3cnccn3c2Nc2ccc(C)cc2)ccc1O,-8,34*,.,5,-4
O=C(c1cc(-c2ccc(Cl)cc2)on1)N1CCOCC1,-3,26,0,0,7
SMILES,PostGolgi yeast,PostGolgi ctrl,tolC growth inh,EphB4 antag,Ecoli WT expand
O=C(COC(=O)CCC(=O)c1cccs1)Nc1cc(S(=O)(=O)N2CCOCC2)ccc1Cl,-4,4,.,2,-6
COc1ccc(CC(=O)Nc2nnc(C)s2)cc1,1,6,.,-2,-3
COc1ccc2cc3cc(C(=O)NCCN4CCN(Cc5ccccc5)CC4)oc3nc2c1,11,16,30,1,0
COc1ccc(-n2cnc3cc(NCc4cccs4)ccc32)cc1,8,13,98*,6,-12
CCn1cc(/C=N/N=C2\CCC3C4CCc5cc(O)ccc5C4CC[C@]23C)c(C)n1 (some centres undefined),1,-2,.,-1,-10
COc1ccc(NC(=O)c2c(C(F)(F)F)nn(C)c2SCc2ccccc2Cl)cc1,8,23,.,0,-8
Cc1ccc(S(=O)(=O)Cn2nnnc2CN(Cc2ccco2)CC2CCCO2)cc1 (centres undefined),-2,-2,1,6,7
